# Most compounds without a hit are left out; they make up all but 2.3% or so of the library.
# TRPC6 act: activates the mouse TRPC6 cation channel. B-score at 10 µM. Q61143. HEK293-TRPC6 membrane potential dye fluorescence; stronger effect = higher value. 310,000 compounds, 0.13% hits;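 active means B-score of the integrated fluorescence ratio above library mean plus 3 SD, and starting fluorescence ratio within library mean plus 5 SD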;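 further: higher score means more depolarization so channel activation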
# TRPC4 PAM: allosteric potentiators of mouse TRPC4 channel | Q9QUQ5 | HEK293 TRPC4beta/mu-opioid, DAMGO EC20, Fluo-4 Ca2+ flux; stronger effect = higher value | B-score at 10 µM | 310,000 compounds, 0.42% hits | AID 2227;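 active means B-score of calcium response area above 5 SD of library B-scores, with initial fluorescence ratio within 5 SD of library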
# TRPC6 inhibitor: mouse TRPC6 channel inhibition; 310,000 compounds, 1.1% hits; HEK293-TRPC6, membrane potential dye, ACh-evoked depolarization; stronger effect = lower value; Q61143; AID 2553; B-score at 10 µM;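 active means B-score under library mean minus 3 SD, initial fluorescence not abnormally high, positive integrated signal ratio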;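 further: B-score derived from integrated fluorescence ratio over the kinetic read; more negative B-score means stronger inhibition of depolarization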
# TRPC4 block: TRPC4 (mouse) channel inhibition; Q9QUQ5; HEK293 TRPC4beta/mu-opioid, DAMGO-evoked Fluo4 calcium flux; stronger effect = lower value; B-score at 10 µM; 300,000 compounds, 0.39% hits; AID 2247;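 active means B-score over 3 SD under the library average, no early fluorescence shift, positive overall ratio signal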
#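 Assay system: HEK293 cells with stable TRPC4beta plus mu-opioid receptor expression. Dosing: single dose. Measured by: Fluo4 Ca2+ flux fluorescence. Also added: DAMGO in two steps, submaximal then maximal. Read-out: B score from integrated Fluo4 fluorescence ratio.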
# TRPC4 agonist: opens the mouse TRPC4 cation channel; Q9QUQ5; HEK293 TRPC4beta/mu-opioid, Fluo4 calcium fluorescence; stronger effect = higher value; B-score at 10 µM; 310,000 compounds, 0.49% hits;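 active means B-score above 5 SD of library B-scores, and initial fluorescence ratio not above library mean plus 5 SD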;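 further: positive B-score marks a calcium rise read as TRPC4 activation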
#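 Technique: kinetic Fluo4 calcium fluorescence; Test system: TRPC4beta and mu-opioid receptor HEK293 stable cells; Measure: B-scored integrated calcium fluorescence ratio; Benchmarks: low control buffer alone, high control maximal DAMGO; Schedule: 45 min room-temperature Fluo4 loading, 110 s read.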
# A number is an active result; - = inactive.
SMILES,TRPC6 act,TRPC4 PAM,TRPC6 inhibitor,TRPC4 block,TRPC4 agonist
CN1CCN(Cc2cc(=O)oc3cc4c(cc23)CCC4)CC1,-,-,-,-,-
Cc1cccc(-c2noc(CCCC(=O)NC3CCCC3)n2)c1,-,-,-,-,-
COC(=O)C1CC(Cl)CN1c1ncc(C(F)(F)F)cc1Cl (stereo not given),-,11,-,-,-
CN(CC(=O)Nc1ccccc1Br)C(=O)CCCSc1nc2ccccc2[nH]1,-,-,-,-,-
C#Cc1cccc(C(=O)NC2CCCN(C3Cc4ccccc4C3)C2)c1 (stereo not given),-,-,-,-,188
O=C1/C(=C\c2ccc(O)c(O)c2)C(c2ccccc2)=NN1c1ccccc1,-,-,-,-,-
Cc1nn(C)cc1/C=N/NC(=O)CSc1ccccn1,-,-,-,-,-
Nc1c2c(nc3sc4c(c13)CCCCC4)CCCCC2,-,-,-,-5,-
CCc1cc(C(=O)Nc2ccc(S(=O)(=O)NC3=NCCCCC3)cc2)sc1C,-,-,-,-,-
Cc1ccc(NC(=S)N/N=C/c2cccn2Cc2ccccc2F)cc1,-,-,-,-,-
CN(C)CCN(C(=O)c1cccc2ccccc12)c1nc2cc3c(cc2s1)OCO3,-,-,-,-,73
CCN(CC)CCCNC(=O)c1ccc(CS(=O)(=O)c2ccccc2OC)o1,-,-,-,-,-
CCCCCCc1cc2cc(-c3nnc(-c4cc(OC)c(OC)c(OC)c4)o3)c(=O)oc2cc1O,-,40,-,-,-
O=C(CN(CCc1ccccc1)C(=O)c1csnn1)NCc1ccc(F)cc1,-,-,-,-,-
O=C(Nc1ccccc1C(=O)O)c1cc(S(=O)(=O)N2CCOCC2)c(Br)s1,-,-,-,-,-
CC(=O)c1cccc(N(C(=O)CNC(=O)c2ccco2)C(C(=O)NCC2CCCO2)c2ccccc2)c1 (stereo not given),-,11,-,-,-
O=C(Cc1ccccc1)NCCCN1CCN(CCCNC(=O)Cc2ccccc2)CC1,-,11,-,-,-
COc1ccc(C(=O)NNC2=Nc3cccc4cccc2c34)cc1,-,-,-,-,-
CC(C)=CCCC(C)CN1CCC(n2nccc2NC(=O)C2CCCC2)CC1 (stereo not given),-,-,-,-5,-
CCOC(=O)c1c[nH]c2c3c(ccc2c1=O)CCCC3,-,-,-,-,-
CCN(CC)S(=O)(=O)c1cnccc1N1CCN(c2cccc(Cl)c2)CC1,-,-,-,-,-
Cc1ccc(Nc2nc3ccccc3c(=O)[nH]2)cc1C,-,-,-,-,-
Cc1ccccc1/C=N/Nc1nc2ccccc2[nH]1,-,-,-,-,-
COC(=O)c1sccc1NC(=O)c1ccc(C#N)cc1,-,-,-5,-,-
Cc1ccc(S(=O)(=O)Nc2cccc(C(=O)NCC(c3ccccc3)N(C)C)c2)cc1F (stereo not given),-,-,-,-10,66
SMILES,TRPC6 act,TRPC4 PAM,TRPC6 inhibitor,TRPC4 block,TRPC4 agonist
CNc1nc(N)nc(OC(C(F)(F)F)C(F)(F)F)n1,-,-,-,-,-
CCc1ccc(/C=N/n2c(C)cc(C)c(C#N)c2=O)cc1,-,-,-,-,-
Cc1ccc2c(c1)N(C(=O)CCC(=O)NCc1cccc(Cl)c1)CC(C)O2 (stereo not given),-,-,-,-7,-
CCSc1ccccc1C(=O)N1CCC2(CC1)CC(=O)c1ccccc1O2,-,-,-,-,-
O=C(CNS(=O)(=O)c1ccc(Br)s1)NCc1ccccc1,-,-,-,-,-
O=C([O-])c1ccccc1-[n+]1c(-c2ccccc2)cc(-c2ccccc2)cc1-c1ccccc1,-,-,-,-,-
COc1ccc(CSC(=N)N)cc1[N+](=O)[O-],-,-,-,-,53
Cc1noc(C)c1CCC(=O)NC1CCCN(Cc2ccc(CC(C)C)cc2)C1 (stereo not given),-,-,-,-,101
CC(=O)O[C@H]1CC[C@@]2(C)C(CCC3C2CC[C@]2(C)OC(=O)CCC32)C1 (stereo not given in full),-,10,-,-,-
Cc1cc(C)c(S(=O)(=O)N2CCN(C)CC2)c(C)c1,-,21,-,-,-
O=C(O)CC(c1ccccc1)N1C(=O)c2ccccc2C1=O (stereo not given),-,-,-,-,-
CCOC(=O)C1(CC2CCCCO2)CCN(Cc2ccccc2-c2ccco2)CC1 (stereo not given),-,-,-,-,78

# Screening data (PubChem)
